Assay results from ChEMBL document CHEMBL1667773, “Synthesis and antifungal activity of furo[2,3-f]quinolin-5-ols” (2011).
Converted amounts (≈) assume the structure as drawn.

Key:
[1] = test system: Candida albicans; test: Antifungal activity against Candida albicans KCCM 50235 after 1 day by twofold broth dilution method; type: functional; conditions: KCCM 50235, 24 h
In short: (§1)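 Candida strains were tested by twofold serial broth dilution in modified Sabouraud dextrose broth at roughly 1 × 10⁵ cells/mL, held at 37 °C and read after one day. MIC was taken as the lowest agent concentration, against fluconazole and 5-fluorocytosine standards.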

[2] = test system: Aspergillus niger; test: Antifungal activity against Aspergillus niger KCTC 1231 after 2 days by twofold broth dilution method; type: functional; conditions: KCTC 1231, 48 h
In short: (§2)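 Twofold broth dilution in modified Sabouraud dextrose broth. Inoculum about 1 × 10⁵ cells/mL. Incubated at 37 °C and read after two days. MIC taken as the lowest concentration of agent tested, with fluconazole and 5-fluorocytosine as reference agents.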

[3] = test system: Aspergillus flavus; test: Antifungal activity against Aspergillus flavus KCCM 11899 after 2 days by twofold broth dilution method; type: functional; conditions: KCCM 11899, 48 h; in short: as §2
[4] = test system: Cryptococcus neoformans; test: Antifungal activity against Cryptococcus neoformans KCCM 50564 after 1 day by twofold broth dilution method; conditions: KCCM 50564, 24 h
[5] = test system: Pichia kudriavzevii; test: Antifungal activity against Candida krusei KCCM 11655 after 1 day by twofold broth dilution method; type: functional; conditions: KCCM 11655, 24 h; in short: as §1
[6] = test system: Candida tropicalis; test: Antifungal activity against Candida tropicalis KCCM 50662 after 1 day by twofold broth dilution method; type: functional; conditions: KCCM 50662, 24 h; in short: as §1

CCOC(=O)c1c(N)oc2c1c(SCC)c(O)c1ncccc12
MIC [1]: 50 µg/mL (≈ 150 µM)
MIC [2]: 25 µg/mL (≈ 75.2 µM)
MIC [3]: 6.3 µg/mL (≈ 19 µM)
MIC [4]: > 50 µg/mL
MIC [5]: > 50 µg/mL
MIC [6]: 25 µg/mL (≈ 75.2 µM)

CCOC(=O)c1c(N)oc2c1c(Sc1ccc(F)cc1)c(O)c1ncccc12
MIC [1]: 50 µg/mL (≈ 125 µM)
MIC [2]: 50 µg/mL (≈ 125 µM)
MIC [3]: 6.3 µg/mL (≈ 15.8 µM)
MIC [4]: 50 µg/mL (≈ 125 µM)
MIC [5]: 50 µg/mL (≈ 125 µM)
MIC [6]: 50 µg/mL (≈ 125 µM)

CCOC(=O)c1c(N)oc2c1c(Sc1ccccc1)c(O)c1ncccc12
MIC [1]: 3.2 µg/mL (≈ 8.41 µM)
MIC [2]: 3.2 µg/mL (≈ 8.41 µM)
MIC [3]: 3.2 µg/mL (≈ 8.41 µM)
MIC [4]: 25 µg/mL (≈ 65.7 µM)
MIC [5]: 3.2 µg/mL (≈ 8.41 µM)
MIC [6]: 1.6 µg/mL (≈ 4.21 µM)

Cc1ccc2cccnc2c1[N+](=O)[O-]
MIC [1]: > 50 µg/mL
MIC [2]: > 50 µg/mL
MIC [3]: > 50 µg/mL
MIC [4]: 50 µg/mL (≈ 266 µM)
MIC [5]: > 50 µg/mL
MIC [6]: > 50 µg/mL

CCOC(=O)c1c(N)oc2c1c(Sc1cccc(C)c1)c(O)c1ncccc12
MIC [1]: 12.5 µg/mL (≈ 31.7 µM)
MIC [2]: 25 µg/mL (≈ 63.4 µM)
MIC [3]: 12.5 µg/mL (≈ 31.7 µM)
MIC [4]: 3.2 µg/mL (≈ 8.11 µM)
MIC [5]: 25 µg/mL (≈ 63.4 µM)
MIC [6]: 25 µg/mL (≈ 63.4 µM)

CCOC(=O)c1c(N)oc2c1c(SC)c(O)c1ncccc12
MIC [1]: 12.5 µg/mL (≈ 39.3 µM)
MIC [2]: 50 µg/mL (≈ 157 µM)
MIC [3]: 50 µg/mL (≈ 157 µM)
MIC [4]: 6.3 µg/mL (≈ 19.8 µM)
MIC [5]: 50 µg/mL (≈ 157 µM)
MIC [6]: 12.5 µg/mL (≈ 39.3 µM)

CCOC(=O)c1c(N)oc2c1c(Cl)c(O)c1ncccc12
MIC [1]: > 50 µg/mL
MIC [2]: > 50 µg/mL
MIC [3]: > 50 µg/mL
MIC [4]: 25 µg/mL (≈ 81.5 µM)
MIC [5]: 6.3 µg/mL (≈ 20.5 µM)
MIC [6]: 50 µg/mL (≈ 163 µM)

CCOC(=O)c1c(N)oc2c1c(Sc1cccc(Cl)c1)c(O)c1ncccc12
MIC [1]: 6.3 µg/mL (≈ 15.2 µM)
MIC [2]: 3.2 µg/mL (≈ 7.71 µM)
MIC [3]: 12.5 µg/mL (≈ 30.1 µM)
MIC [4]: 1.6 µg/mL (≈ 3.86 µM)
MIC [5]: 6.3 µg/mL (≈ 15.2 µM)
MIC [6]: 12.5 µg/mL (≈ 30.1 µM)

CCOC(=O)c1c(N)oc2c1c(Br)c(O)c1ncccc12
MIC [1]: 12.5 µg/mL (≈ 35.6 µM)
MIC [2]: 6.3 µg/mL (≈ 17.9 µM)
MIC [3]: 6.3 µg/mL (≈ 17.9 µM)
MIC [4]: 25 µg/mL (≈ 71.2 µM)
MIC [5]: 6.3 µg/mL (≈ 17.9 µM)
MIC [6]: 6.3 µg/mL (≈ 17.9 µM)

CCOC(=O)c1c(N)oc2c1c(Sc1ccc(O)cc1)c(O)c1ncccc12
MIC [1]: 12.5 µg/mL (≈ 31.5 µM)
MIC [2]: 3.2 µg/mL (≈ 8.07 µM)
MIC [3]: 25 µg/mL (≈ 63.1 µM)
MIC [4]: 12.5 µg/mL (≈ 31.5 µM)
MIC [5]: 25 µg/mL (≈ 63.1 µM)
MIC [6]: 6.3 µg/mL (≈ 15.9 µM)

Nc1nc(=O)[nH]cc1F [FLUCYTOSINE]
MIC [1]: 3.2 µg/mL (≈ 24.8 µM)
MIC [2]: 3.2 µg/mL (≈ 24.8 µM)
MIC [3]: 1.6 µg/mL (≈ 12.4 µM)
MIC [4]: 6.3 µg/mL (≈ 48.8 µM)
MIC [5]: 3.2 µg/mL (≈ 24.8 µM)
MIC [6]: 3.2 µg/mL (≈ 24.8 µM)

CCOC(=O)c1c(N)oc2c1c(Sc1ccc(OC)cc1)c(O)c1ncccc12
MIC [1]: 6.3 µg/mL (≈ 15.3 µM)
MIC [2]: 3.2 µg/mL (≈ 7.8 µM)
MIC [3]: 12.5 µg/mL (≈ 30.5 µM)
MIC [4]: 25 µg/mL (≈ 60.9 µM)
MIC [5]: 6.3 µg/mL (≈ 15.3 µM)
MIC [6]: 6.3 µg/mL (≈ 15.3 µM)

CCOC(=O)c1c(N)oc2c1c(Sc1ccc(Br)cc1)c(O)c1ncccc12
MIC [1]: 1.6 µg/mL (≈ 3.48 µM)
MIC [2]: 1.6 µg/mL (≈ 3.48 µM)
MIC [3]: 0.8 µg/mL (≈ 1.74 µM)
MIC [4]: 25 µg/mL (≈ 54.4 µM)
MIC [5]: 1.6 µg/mL (≈ 3.48 µM)
MIC [6]: 0.8 µg/mL (≈ 1.74 µM)

CCOC(=O)c1c(N)oc2c1c(Sc1ccc(F)c(F)c1)c(O)c1ncccc12
MIC [1]: 0.8 µg/mL (≈ 1.92 µM)
MIC [2]: 1.6 µg/mL (≈ 3.84 µM)
MIC [3]: 1.6 µg/mL (≈ 3.84 µM)
MIC [4]: 50 µg/mL (≈ 120 µM)
MIC [5]: 1.6 µg/mL (≈ 3.84 µM)
MIC [6]: 1.6 µg/mL (≈ 3.84 µM)

COC(=O)c1c(N)oc2c1c(C)c(O)c1ncccc12
MIC [1]: 0.8 µg/mL (≈ 2.94 µM)
MIC [2]: 12.5 µg/mL (≈ 45.9 µM)
MIC [3]: 3.2 µg/mL (≈ 11.8 µM)
MIC [4]: 25 µg/mL (≈ 91.8 µM)
MIC [5]: 25 µg/mL (≈ 91.8 µM)
MIC [6]: 6.3 µg/mL (≈ 23.1 µM)

CCOC(=O)c1c(N)oc2c1c(Sc1ccc(Cl)cc1)c(O)c1ncccc12
MIC [1]: 0.8 µg/mL (≈ 1.93 µM)
MIC [2]: 3.2 µg/mL (≈ 7.71 µM)
MIC [3]: 3.2 µg/mL (≈ 7.71 µM)
MIC [4]: 25 µg/mL (≈ 60.3 µM)
MIC [5]: 1.6 µg/mL (≈ 3.86 µM)
MIC [6]: 0.8 µg/mL (≈ 1.93 µM)

CCOC(=O)c1c(N)oc2c1c(Sc1cccc(F)c1)c(O)c1ncccc12
MIC [1]: 50 µg/mL (≈ 125 µM)
MIC [2]: 25 µg/mL (≈ 62.7 µM)
MIC [3]: 12.5 µg/mL (≈ 31.4 µM)
MIC [4]: 50 µg/mL (≈ 125 µM)
MIC [5]: 50 µg/mL (≈ 125 µM)
MIC [6]: 50 µg/mL (≈ 125 µM)

CCOC(=O)c1c(N)oc2c1c(Sc1ccc(C)cc1)c(O)c1ncccc12
MIC [1]: 6.3 µg/mL (≈ 16 µM)
MIC [2]: 3.2 µg/mL (≈ 8.11 µM)
MIC [3]: 50 µg/mL (≈ 127 µM)
MIC [4]: 12.5 µg/mL (≈ 31.7 µM)
MIC [5]: 50 µg/mL (≈ 127 µM)
MIC [6]: 12.5 µg/mL (≈ 31.7 µM)

Nc1ccc(O)c2ncccc12
MIC [1]: 50 µg/mL (≈ 312 µM)
MIC [2]: 50 µg/mL (≈ 312 µM)
MIC [3]: > 50 µg/mL
MIC [4]: > 50 µg/mL
MIC [5]: > 50 µg/mL
MIC [6]: 50 µg/mL (≈ 312 µM)

CCOC(=O)c1c(N)oc2c1c(Sc1ccc(C)c(C)c1)c(O)c1ncccc12
MIC [1]: 25 µg/mL (≈ 61.2 µM)
MIC [2]: 12.5 µg/mL (≈ 30.6 µM)
MIC [3]: 6.3 µg/mL (≈ 15.4 µM)
MIC [4]: 12.5 µg/mL (≈ 30.6 µM)
MIC [5]: 25 µg/mL (≈ 61.2 µM)
MIC [6]: 12.5 µg/mL (≈ 30.6 µM)

OC(Cn1cncn1)(Cn1cncn1)c1ccc(F)cc1F [FLUCONAZOLE]
MIC [1]: 50 µg/mL (≈ 163 µM)
MIC [2]: 12.5 µg/mL (≈ 40.8 µM)
MIC [3]: 25 µg/mL (≈ 81.6 µM)
MIC [4]: 6.3 µg/mL (≈ 20.6 µM)
MIC [5]: 12.5 µg/mL (≈ 40.8 µM)
MIC [6]: 6.3 µg/mL (≈ 20.6 µM)

COC(=O)c1c(N)oc2c1c(Br)c(O)c1ncccc12
MIC [1]: 50 µg/mL (≈ 148 µM)
MIC [2]: 25 µg/mL (≈ 74.2 µM)
MIC [3]: 25 µg/mL (≈ 74.2 µM)
MIC [4]: 12.5 µg/mL (≈ 37.1 µM)
MIC [5]: 25 µg/mL (≈ 74.2 µM)
MIC [6]: 6.3 µg/mL (≈ 18.7 µM)

CCOC(=O)c1c(N)oc2c1c(C)c(O)c1ncccc12
MIC [1]: 6.3 µg/mL (≈ 22 µM)
MIC [2]: > 50 µg/mL
MIC [3]: 12.5 µg/mL (≈ 43.7 µM)
MIC [4]: 12.5 µg/mL (≈ 43.7 µM)
MIC [5]: 25 µg/mL (≈ 87.3 µM)
MIC [6]: 25 µg/mL (≈ 87.3 µM)
